Activity calls are given as the source filed them. The calls are words filed in the database; no cut-off is given here.
Legend:
L1210 [1] = assay: Cytotoxicity against mouse L1210 cell line; format: cell-based; parameters: Activity: concentration or dose not given beside the values; conditions: for IC50: Mus musculus, L1210; for Activity: mouse, l1210
Summary of the method: (§1)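 Cells grown at 37 °C under 5% CO2 in medium with 2 mM L-glutamine, penicillin, streptomycin and 20% heat-inactivated horse serum. Drug in DMSO (0.5% final) added to exponentially growing cells seeded at 0.8 × 10^5 cells/mL. Coulter counting in quadruplicate at 48 h (L1210) or 96 h (HT-29). IC50 from probit of % growth inhibition versus log dose; four independent runs in triplicate.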

HT-29 = assay: Cytotoxicity against human HT29 cell line; format: cell-based; summary of the method: as §1
L1210 [2] = assay: Cell cycle arrest in mouse L1210 cell line by accumulation at G2/M phase at 5 uM after 24 hrs; format: functional
Summary of the method: (§2)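 L1210 cells in RPMI 1640 with 2 mM L-glutamine, penicillin, streptomycin and 20% heat-inactivated horse serum, 5% CO2, 37 °C, exposed to several drug concentrations. Cells fixed in 70% ethanol, washed, stained 30 min at room temperature with propidium iodide plus RNAse in PBS, then flow cytometry. Read-out is percentage of cells in each cycle phase after 24 h exposure.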

L1210 [3] = assay: Cell cycle arrest in mouse L1210 cell line by accumulation at 8N phase at 5 uM after 24 hrs; format: functional; summary of the method: as §2
[4] = Effect on DNA sequence recognition assessed by DNase I footprinting assay; format: functional
Homo sapiens = species: Homo sapiens; assay: Inhibition of topoisomerase 2 assessed by DNA cleavage complex formation assay
Summary of the method: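 Cleavage complex formed on pYRG plasmid DNA by human topoisomerase II purified from placenta. Linear DNA product quantified by densitometry relative to ellipticine.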

L1210 [5] = assay: Cell cycle arrest in mouse L1210 cell line by accumulation at 8N phase at 20 uM after 24 hrs; format: functional; summary of the method: as §2
L1210 [6] = assay: Cell cycle arrest in mouse L1210 cell line by accumulation at G2/M phase at 1 uM after 24 hrs; format: functional; summary of the method: as §2
L1210 [7] = assay: Cell cycle arrest in mouse L1210 cell line by accumulation at G2 phase at 1 uM after 24 hrs; format: functional
Summary of the method: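 L1210 cells grown in RPMI 1640 with 2 mM L-glutamine, penicillin, streptomycin and 20% heat-inactivated horse serum at 37 °C, 5% CO2, then drug-exposed (methods 21 h; footnote 24 h). Ethanol (70%) fixed, then washed. Stained 30 min at room temperature in PBS with […] RNase and propidium iodide. Flow cytometry gives % cells in each cycle phase.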

| SMILES | IC50 (L1210 [1]) [µM] | IC50 (HT-29) [µM] | further results |
| --- | --- | --- | --- |
| Cc1c2c(c(CC(C)CC(C)(C)C)c3c1C(=O)OC3)Oc1ccccc1O2 (stereo not drawn) | > 10 | > 10 | Activity (L1210 [1]): 70% |
| Cc1c2c(c(CCCCC(=O)O)c3c1Oc1ccccc1O3)C(=O)OC2 | 89 | > 10 |  |
| CCCCCc1c2c(c(C)c3c1C(=O)OC3)Oc1ccc(OC)cc1O2 | > 10 | > 10 | Activity (L1210 [1]): 78% |
| CCCCCCc1c2c(c(C)c3c1Oc1ccccc1O3)C(=O)OC2 | > 10 | 18.2 | Activity (L1210 [1]): 118.3% |
| CCCCCCc1c2c(c(CCCCCC)c3c1Oc1ccccc1O3)C(=O)OC2 | > 10 | > 10 |  |
| CCCCCc1c2c(c(C)c3c1Oc1ccccc1O3)C(=O)OC2 | 7.2 | 9.2 | Activity (L1210 [2]): 35%; Activity (L1210 [3]): 35% |
| CCc1c2c(c(C)c3c1C(=O)OC3)Oc1ccccc1O2 | > 10 | > 10 |  |
| CCCCCc1c2c(c(C)c3c1C(=O)OC3)Oc1ccccc1O2 | 1.8 | 0.12 | Activity (L1210 [2]): 80%; Activity (L1210 [3]): 80%; Activity [4]: inactive; Activity (Homo sapiens): inactive |
| CCCCCCCc1c2c(c(C)c3c1C(=O)OC3)Oc1ccccc1O2 | 3.9 | 1.9 | Activity (L1210 [5]): 70% |
| COc1cccc2c1C(=O)c1c(O)c3c(c(O)c1C2=O)C[C@@](O)(C(=O)CO)C[C@@H]3O[C@H]1C[C@H](N)[C@H](O)[C@H](C)O1 [DOXORUBICIN] | 0.029 | 0.48 | Activity (L1210 [6]): 86% |
| CCCCCCCc1c2c(c(C)c3c1Oc1ccccc1O3)C(=O)OC2 | > 10 | 21.8 |  |
| Cc1c2c(c(CCCCCC#N)c3c1C(=O)OC3)Oc1ccccc1O2 | > 10 | > 10 |  |
| CC1OC(=O)C2=C1Oc1ccccc1O2 (stereo not drawn) | > 10 | > 10 |  |
| CCCc1c2c(c(C)c3c1Oc1ccccc1O3)C(=O)OC2 | > 10 | > 10 | Activity (L1210 [1]): 115% |
| CCCCCCCCc1c2c(c(C)c3c1Oc1ccccc1O3)C(=O)OC2 | > 10 | > 10 |  |
| CCCCCc1c2c(c(C)c3c1Oc1cc(OC)ccc1O3)C(=O)OC2 | > 10 | > 10 | Activity (L1210 [1]): 70% |

| SMILES | IC50 (L1210 [1]) [µM] | IC50 (HT-29) [µM] | further results |
| --- | --- | --- | --- |
| Cc1c2ccncc2c(C)c2c1[nH]c1ccccc12 [ELLIPTECINE] | 0.19 | 14.9 | Activity (L1210 [7]): 50% |
| Cc1c2c(c(C)c3c1Oc1ccccc1O3)C(=O)OC2 | > 100 | > 100 |  |
| CCCCc1c2c(c(C)c3c1Oc1ccccc1O3)C(=O)OC2 | > 100 | 17.7 |  |
| Cc1c2c(c(CCCCCC#N)c3c1Oc1ccccc1O3)C(=O)OC2 | 0.54 | 0.12 | Activity (L1210 [3]): 88%; Activity (Homo sapiens): inactive |
| CCCCCCc1c2c(c(C)c3c1C(=O)OC3)Oc1ccccc1O2 | 2 | 0.38 | Activity (L1210 [2]): 86%; Activity (L1210 [3]): 86% |
| CCCCCCCCc1c2c(c(C)c3c1C(=O)OC3)Oc1ccccc1O2 | > 10 | > 10 |  |
| Cc1c2c(c(C)c3cnccc13)Oc1ccccc1O2 | 1.2 | 22.1 |  |
| CNCCCCc1c2c(c(C)c3c1C(=O)OC3)Oc1ccccc1O2 | 2.4 | 0.54 | Activity (L1210 [2]): 86%; Activity (L1210 [3]): 86% |
| CCc1c2c(c(C)c3c1Oc1ccccc1O3)C(=O)OC2 | > 10 | > 10 |  |
| CCCc1c2c(c(C)c3c1C(=O)OC3)Oc1ccccc1O2 | > 10 | > 10 | Activity (L1210 [1]): 111% |
| Cc1c2c(c(CC(C)CC(C)(C)C)c3c1Oc1ccccc1O3)C(=O)OC2 (stereo not drawn) | 13.5 | > 10 |  |
| Cc1c2c(c(CCCCC#N)c3c1Oc1ccccc1O3)C(=O)OC2 | 77 | 24.1 |  |
| Cc1c2c(c(CCCCCC(=O)O)c3c1Oc1ccccc1O3)C(=O)OC2 | > 10 | > 10 |  |
| CCCCCCc1c2c(c(C)c3c1C(=O)SC3)Oc1ccccc1O2 | 19 | 34.5 |  |
| Cc1c2c(c(CCCCCN)c3c1Oc1ccccc1O3)C(=O)OC2 | 12.8 | 5.7 |  |
